Tests used:
Type in all cases: functional
Mus musculus [1] = experiment: Inhibitory activity against carrageenan induced paw edema in mice; set-up: concentration or dose not given beside the values
Mus musculus [2] = experiment: The compound was evaluated for inhibition of edema induced by histamine at 10 mg/mL
Outline: (§1)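 Female albino mice (22 ± 2 g, local breed), six per group, housed in eights with free food and water, acclimatised at least 2 days. Compound given orally at 100 mg/kg; 60 min later 0.01 mL of the phlogistic agent (histamine or serotonin) injected subcutaneously into the right hind paw plantar surface. Paw edema measured with a dial thickness gauge; effect expressed as percent inhibition.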

Mus musculus [3] = experiment: The compound was evaluated for inhibition of edema induced by serotonin at 250 ug/mL; outline: as §1
Mus musculus [4] = experiment: The compound was evaluated for inhibition of edema induced by arachidonic acid at 1 mg/mL
Outline: (§2)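 Mice, six per group, dosed orally at 100 mg/kg. After 60 min, 0.01 mL of phlogistic agent (arachidonic acid or bradykinin) was injected subcutaneously into the right hind paw plantar surface. Edema was measured by dial thickness gauge and the effect expressed as percent inhibition.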

Mus musculus [5] = experiment: The compound was evaluated for inhibition of edema induced by bradykinin at 100 ug/mL; outline: as §2
Mus musculus [6] = species: Mus musculus; experiment: Analgesic activity in mice; set-up: concentration or dose not given beside the values
Outline: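 Female albino mice (22 ± 2 g, local breed), groups of eight, dosed orally at 100 mg/kg as a suspension in 5% gum arabic syrup. After 1 h, 3% acetic acid was given ip at 300 mg/kg. Stretches were counted over 10 min, starting 5 min after injection. Percent activity = |n − n'|/n × 100 against syrup-only controls (n = 6).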

Mus musculus [7] = experiment: Intestinal ulcerogenic activity at a dose of 60 mg/kg: 8 mice were considered for the test
Outline: (§3)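 Fed animals were gavaged with compound on 3 consecutive days and killed 24 h after the last dose. Intestines were examined for ulcers. Read-out: ulcer incidence per group of 8 and lesion length (mm/mouse ± SE).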

Mus musculus [8] = experiment: The compound was evaluated for inhibition of edema induced by PGE at […]
Outline: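 Mice, six per group, dosed orally at 100 mg/kg. After 60 min, PGE2 (20 μg/0.01 mL) was injected subcutaneously into the right hind paw plantar surface. Edema was measured with a dial thickness gauge and the effect expressed as percent inhibition.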

Mus musculus [9] = experiment: Gastric ulcerogenic activity at a dose of 60 mg/kg: 8 mice were considered for the test
Outline: (§4)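 Mice fasted 24 h with water available. Compound in methyl cellulose vehicle given by oral gavage at 0.5 mL/100 g body weight. Animals were killed after 4 h and stomachs examined for lesions under a dissecting microscope. Read-out: ulcer incidence per group of 8 and lesion length (mm/mouse ± SE).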

Mus musculus [10] = experiment: Antiinflammatory activity against CPE in mice following peroral administration of 60 mg/kg; conditions: route oral
Outline: (§5)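 Female albino mice (22 ± 2 g), six per group, dosed orally. After 60 min, 0.01 mL of 2% carrageenan was injected subcutaneously into the right hind paw plantar surface. Edema was read with a dial thickness gauge 3 h later. ED50 was given in mg/kg po with 95% confidence limits.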

Mus musculus [11] = experiment: Intestinal ulcerogenic activity at a dose of 60 mg/kg; outline: as §3
Mus musculus [12] = experiment: Gastric ulcerogenic activity at a dose of 300 mg/kg: 8 mice were considered for the test; outline: as §4
Mus musculus [13] = experiment: Intestinal ulcerogenic activity at a dose of 100 mg/kg; outline: as §3
Mus musculus [14] = experiment: Gastric ulcerogenic activity at a dose of 300 mg/kg; outline: as §4
Mus musculus [15] = experiment: Intestinal ulcerogenic activity at a dose of 100 mg/kg: 8 mice were considered for the test; outline: as §3
Mus musculus [16] = experiment: Intestinal ulcerogenic activity at a dose of 300 mg/kg: 8 mice were considered for the test; outline: as §3
Mus musculus [17] = experiment: Gastric ulcerogenic activity at a dose of 60 mg/kg; outline: as §4
Mus musculus [18] = experiment: Intestinal ulcerogenic activity at a dose of 300 mg/kg; outline: as §3
Mus musculus [19] = experiment: Gastric ulcerogenic activity at a dose of 100 mg/kg: 8 mice were considered for the test; outline: as §4
Mus musculus [20] = experiment: Intestinal ulcerogenic activity at a dose of 10 mg/kg; outline: as §3
Mus musculus [21] = experiment: The compound was evaluated for inhibition of edema induced by serotonin at 250 micro g/mL; outline: as §1
Mus musculus [22] = experiment: Gastric ulcerogenic activity at a dose of 10 mg/kg; outline: as §4
Mus musculus [23] = experiment: The compound was evaluated for inhibition of edema induced by bradykinin at 100 micro g/mL; outline: as §2
Mus musculus [24] = experiment: Inhibitory activity against carrageenan induced mouse paw edema in mice.
Mus musculus [25] = experiment: Antiinflammatory activity against CPE in mice following peroral administration of 10 mg/kg; conditions: route oral; outline: as §5
Mus musculus [26] = experiment: Intestinal ulcerogenic activity at a dose of 10 mg/kg; 8 mice were considered for the test; outline: as §3
Mus musculus [27] = experiment: Gastric ulcerogenic activity at a dose of 10 mg/kg: 8 mice were considered for the test; outline: as §4
Mus musculus [28] = experiment: Intestinal ulcerogenic activity at a dose of 50 mg/kg: 8 mice were considered for the test; outline: as §3
Mus musculus [29] = experiment: Gastric ulcerogenic activity at a dose of 50 mg/kg: 8 mice were considered for the test; outline: as §4
Mus musculus [30] = experiment: Antiinflammatory activity against CPE in mice following peroral administration of 20 mg/kg; conditions: route oral; outline: as §5
Mus musculus [31] = experiment: Intestinal ulcerogenic activity at a dose of 20 mg/kg: 8 mice were considered for the test; outline: as §3
Mus musculus [32] = experiment: Gastric ulcerogenic activity at a dose of 20 mg/kg; outline: as §4
Mus musculus [33] = experiment: Intestinal ulcerogenic activity at a dose of 50 mg/kg; outline: as §3
Mus musculus [34] = experiment: Intestinal ulcerogenic activity at a dose of 20 mg/kg; outline: as §3
Mus musculus [35] = experiment: Gastric ulcerogenic activity at a dose of 50 mg/kg; outline: as §4
Mus musculus [36] = experiment: Gastric ulcerogenic activity at a dose of 20 mg/kg: 8 mice were considered for the test; outline: as §4
Mus musculus [37] = experiment: Gastric ulcerogenic activity at a dose of 100 mg/kg; outline: as §4

## O=C(c1ccc2c(c1)oc(=O)n2CCc1ccncc1)c1ccccc1Cl
Mus musculus [1]
  Inhibition: 38.6%
Mus musculus [2]
  Inhibition: 7.4%
Mus musculus [3]
  Inhibition: 10%
Mus musculus [4]
  Inhibition: 39%
Mus musculus [5]
  Inhibition: 7%
Mus musculus [6]
  Analgesic activity: 84.35%

## O=c1oc2ccccc2n1CCc1ccccn1
Mus musculus [7]
  Ulcer incidence: 0 number/group
Mus musculus [8]
  Inhibition: 56.2%
Mus musculus [1]
  Inhibition: 55.2%
Mus musculus [9]
  Ulcer incidence: 0 number/group
Mus musculus [10]
  ED50: 55 mg/kg
Mus musculus [11]
  Lesion length: 0 mm mice-1
Mus musculus [2]
  Inhibition: 5.5%
Mus musculus [12]
  Ulcer incidence: 4 number/group
Mus musculus [3]
  Inhibition: 10.2%
Mus musculus [13]
  Lesion length: 0 mm mice-1
Mus musculus [14]
  Lesion length: 0.7 mm mice-1
Mus musculus [4]
  Inhibition: 41.3%
Mus musculus [15]
  Ulcer incidence: 0 number/group
Mus musculus [16]
  Ulcer incidence: 0 number/group
Mus musculus [17]
  Lesion length: 0 mm mice-1
Mus musculus [18]
  Lesion length: 0.07 mm mice-1
Mus musculus [19]
  Ulcer incidence: 1 number/group
Mus musculus [5]
  Inhibition: 6%
Mus musculus [6]
  Analgesic activity: 92.17%

## COc1ccc2c(c1)c(CC(=O)O)c(C)n2C(=O)c1ccc(Cl)cc1 [INDOMETHACIN]
Mus musculus [20]
  Lesion length: 0.4 mm mice-1
Mus musculus [21]
  Inhibition: 10.3%
Mus musculus [22]
  Lesion length: 0.6 mm mice-1
Mus musculus [2]
  Inhibition: 14.7%
Mus musculus [4]
  Inhibition: 37%
Mus musculus [23]
  Inhibition: 13.4%
Mus musculus [24]
  Inhibition: 21.1%
Mus musculus [25]
  ED50: 7.5 mg/kg
Mus musculus [26]
  Ulcer incidence: 8 number/group
Mus musculus [27]
  Ulcer incidence: 7 number/group

## CC(=O)c1ccc2c(c1)oc(=O)n2CCc1ccccn1
Mus musculus [1]
  Inhibition: 5.6%
Mus musculus [6]
  Analgesic activity: 48.74%

## COc1ccc(C(=O)c2ccc3c(c2)oc(=O)n3CCc2ccccn2)cc1
Mus musculus [1]
  Inhibition: 30.8%
Mus musculus [2]
  Inhibition: 5.4%
Mus musculus [3]
  Inhibition: 9.9%
Mus musculus [4]
  Inhibition: 40%
Mus musculus [5]
  Inhibition: 13%
Mus musculus [6]
  Analgesic activity: 80.34%

## COc1ccc(C(=O)c2ccc3c(c2)oc(=O)n3CCc2ccncc2)cc1
Mus musculus [1]
  Inhibition: 25.9%
Mus musculus [2]
  Inhibition: 8%
Mus musculus [3]
  Inhibition: 15%
Mus musculus [4]
  Inhibition: 32%
Mus musculus [5]
  Inhibition: 10%
Mus musculus [6]
  Analgesic activity: 75.21%

## O=c1oc2ccc(Cl)cc2n1CCc1ccncc1
Mus musculus [8]
  Inhibition: 68%
Mus musculus [1]
  Inhibition: 68.5%
Mus musculus [28]
  Ulcer incidence: 0 number/group
Mus musculus [29]
  Ulcer incidence: 0 number/group
Mus musculus [2]
  Inhibition: 11%
Mus musculus [30]
  ED50: 18.2 mg/kg
Mus musculus [31]
  Ulcer incidence: 0 number/group
Mus musculus [32]
  Lesion length: 0 mm mice-1
Mus musculus [33]
  Lesion length: 0 mm mice-1
Mus musculus [3]
  Inhibition: 13.1%
Mus musculus [13]
  Lesion length: 0.15 mm mice-1
Mus musculus [34]
  Lesion length: 0 mm mice-1
Mus musculus [4]
  Inhibition: 51.2%
Mus musculus [15]
  Ulcer incidence: 0 number/group
Mus musculus [35]
  Lesion length: 0 mm mice-1
Mus musculus [19]
  Ulcer incidence: 1 number/group
Mus musculus [5]
  Inhibition: 9%
Mus musculus [6]
  Analgesic activity: 100%
Mus musculus [36]
  Ulcer incidence: 0 number/group
Mus musculus [37]
  Lesion length: 0.4 mm mice-1

Reference: ChEMBL document CHEMBL1125427, “Synthesis of 3-(2-pyridylethyl)benzoxazolinone derivatives: potent analgesic and antiinflammatory compounds inhibiting prostaglandin E2” (1992)
